Experimental findings from ChEMBL document CHEMBL1139597, “Evaluation of 3-substituted arginine analogs as selective inhibitors of human nitric oxide synthase isozymes” (Bioorg Med Chem Lett, 2005) are described below.

In general, pIC50 refers to −log10 of the IC50, conventionally taken in molar units.

The target of one experiment is T1, Nitric oxide synthase 3 (Homo sapiens, UniProt P29474).
T1 sequence (P29474 whole entry): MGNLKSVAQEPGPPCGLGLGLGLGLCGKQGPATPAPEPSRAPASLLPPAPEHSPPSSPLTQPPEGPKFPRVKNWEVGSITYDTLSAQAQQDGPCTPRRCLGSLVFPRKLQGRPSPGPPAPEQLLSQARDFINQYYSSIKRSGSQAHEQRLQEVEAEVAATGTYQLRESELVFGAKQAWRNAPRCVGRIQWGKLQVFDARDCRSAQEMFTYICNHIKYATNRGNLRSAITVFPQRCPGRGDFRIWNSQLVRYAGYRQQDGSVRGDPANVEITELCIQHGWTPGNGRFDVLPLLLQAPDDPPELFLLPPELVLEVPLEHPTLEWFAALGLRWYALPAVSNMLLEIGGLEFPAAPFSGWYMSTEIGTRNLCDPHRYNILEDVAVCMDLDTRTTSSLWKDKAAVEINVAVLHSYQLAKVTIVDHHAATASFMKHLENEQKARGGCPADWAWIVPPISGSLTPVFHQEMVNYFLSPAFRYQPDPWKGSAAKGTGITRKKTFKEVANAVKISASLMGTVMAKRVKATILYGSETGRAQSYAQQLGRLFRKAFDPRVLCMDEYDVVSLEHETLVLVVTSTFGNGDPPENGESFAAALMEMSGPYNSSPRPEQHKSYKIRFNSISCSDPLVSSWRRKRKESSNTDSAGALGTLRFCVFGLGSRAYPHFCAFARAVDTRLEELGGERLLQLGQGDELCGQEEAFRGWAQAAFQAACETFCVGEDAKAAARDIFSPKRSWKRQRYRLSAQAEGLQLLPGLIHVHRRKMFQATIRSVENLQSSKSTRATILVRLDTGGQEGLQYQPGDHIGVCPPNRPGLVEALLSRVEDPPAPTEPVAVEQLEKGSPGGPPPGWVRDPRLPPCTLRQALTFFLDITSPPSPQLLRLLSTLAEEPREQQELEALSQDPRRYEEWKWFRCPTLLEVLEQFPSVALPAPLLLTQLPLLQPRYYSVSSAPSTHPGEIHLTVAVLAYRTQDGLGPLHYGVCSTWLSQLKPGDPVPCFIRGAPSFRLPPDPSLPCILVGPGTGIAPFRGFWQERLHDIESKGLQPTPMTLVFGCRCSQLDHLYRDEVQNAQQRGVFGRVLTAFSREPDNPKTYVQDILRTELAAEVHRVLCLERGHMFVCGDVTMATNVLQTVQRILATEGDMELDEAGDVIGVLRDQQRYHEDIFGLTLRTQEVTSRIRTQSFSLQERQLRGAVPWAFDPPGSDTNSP
The experiment in a line: Inhibitory concentration against human endothelial nitric oxide synthase expressed in Sf-9 cells. The procedure, abridged:
(§1)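 Recombinant human NOS isozyme produced in Sf-9 insect cells. Enzyme activity was followed as conversion of [¹⁴C]-L-Arg to [¹⁴C]-L-Cit, and IC50 was calculated from the concentration dependence of inhibition. Inhibitors were tested up to 1 mM.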

Another experiment addresses Nitric oxide synthase 1 (Homo sapiens, UniProt P29475). The experiment in a line: Inhibitory concentration against human neuronal nitric oxide synthase expressed in Sf-9 cells. In a few lines: as §1
For experiment [1], the target named is Nitric oxide synthase, inducible (Homo sapiens, UniProt P35228). The experiment in a line: Inhibitory concentration against human inducible nitric oxide synthase expressed in Sf-9 cells. In a few lines:
as §1

pIC50: −log10 of the molar value.

Sequence of Nitric oxide synthase 1 (P29475 whole entry): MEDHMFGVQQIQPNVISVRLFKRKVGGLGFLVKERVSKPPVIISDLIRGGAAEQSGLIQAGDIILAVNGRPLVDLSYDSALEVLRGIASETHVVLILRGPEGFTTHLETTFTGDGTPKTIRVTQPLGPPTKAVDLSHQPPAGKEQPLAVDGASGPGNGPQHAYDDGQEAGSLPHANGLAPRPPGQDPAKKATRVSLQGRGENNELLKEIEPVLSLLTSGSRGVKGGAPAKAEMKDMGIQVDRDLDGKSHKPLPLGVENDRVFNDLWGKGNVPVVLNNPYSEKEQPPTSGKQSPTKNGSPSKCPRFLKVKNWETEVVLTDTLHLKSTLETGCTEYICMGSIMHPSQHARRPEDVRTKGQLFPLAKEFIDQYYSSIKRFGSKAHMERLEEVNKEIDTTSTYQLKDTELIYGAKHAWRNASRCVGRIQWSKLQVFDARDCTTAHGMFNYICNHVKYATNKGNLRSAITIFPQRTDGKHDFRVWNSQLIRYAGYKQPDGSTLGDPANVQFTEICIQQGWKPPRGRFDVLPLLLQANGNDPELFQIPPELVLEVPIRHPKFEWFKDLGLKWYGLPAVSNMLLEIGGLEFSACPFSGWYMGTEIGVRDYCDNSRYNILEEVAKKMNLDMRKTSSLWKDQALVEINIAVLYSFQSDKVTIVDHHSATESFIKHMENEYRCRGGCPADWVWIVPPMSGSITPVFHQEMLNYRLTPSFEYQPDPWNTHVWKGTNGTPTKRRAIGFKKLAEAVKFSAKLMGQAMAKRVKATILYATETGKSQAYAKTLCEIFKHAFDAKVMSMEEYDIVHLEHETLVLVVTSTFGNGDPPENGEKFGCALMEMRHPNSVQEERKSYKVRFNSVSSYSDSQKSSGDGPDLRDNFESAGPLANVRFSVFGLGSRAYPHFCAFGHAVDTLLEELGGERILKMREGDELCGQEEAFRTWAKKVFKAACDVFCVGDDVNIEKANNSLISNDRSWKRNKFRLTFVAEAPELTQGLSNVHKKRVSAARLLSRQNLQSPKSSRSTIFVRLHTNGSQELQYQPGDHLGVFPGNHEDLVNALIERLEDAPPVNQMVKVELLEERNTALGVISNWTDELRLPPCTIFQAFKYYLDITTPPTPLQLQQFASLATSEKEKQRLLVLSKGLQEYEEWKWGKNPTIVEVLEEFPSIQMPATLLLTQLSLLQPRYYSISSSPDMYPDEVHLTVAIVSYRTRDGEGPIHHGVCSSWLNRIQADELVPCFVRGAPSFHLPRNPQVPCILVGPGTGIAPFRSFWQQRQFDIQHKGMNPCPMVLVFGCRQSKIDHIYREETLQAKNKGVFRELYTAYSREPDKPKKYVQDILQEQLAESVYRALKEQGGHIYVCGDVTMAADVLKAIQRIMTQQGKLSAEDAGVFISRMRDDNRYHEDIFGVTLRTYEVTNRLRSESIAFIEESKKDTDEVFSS
Sequence of Nitric oxide synthase, inducible (P35228 whole entry): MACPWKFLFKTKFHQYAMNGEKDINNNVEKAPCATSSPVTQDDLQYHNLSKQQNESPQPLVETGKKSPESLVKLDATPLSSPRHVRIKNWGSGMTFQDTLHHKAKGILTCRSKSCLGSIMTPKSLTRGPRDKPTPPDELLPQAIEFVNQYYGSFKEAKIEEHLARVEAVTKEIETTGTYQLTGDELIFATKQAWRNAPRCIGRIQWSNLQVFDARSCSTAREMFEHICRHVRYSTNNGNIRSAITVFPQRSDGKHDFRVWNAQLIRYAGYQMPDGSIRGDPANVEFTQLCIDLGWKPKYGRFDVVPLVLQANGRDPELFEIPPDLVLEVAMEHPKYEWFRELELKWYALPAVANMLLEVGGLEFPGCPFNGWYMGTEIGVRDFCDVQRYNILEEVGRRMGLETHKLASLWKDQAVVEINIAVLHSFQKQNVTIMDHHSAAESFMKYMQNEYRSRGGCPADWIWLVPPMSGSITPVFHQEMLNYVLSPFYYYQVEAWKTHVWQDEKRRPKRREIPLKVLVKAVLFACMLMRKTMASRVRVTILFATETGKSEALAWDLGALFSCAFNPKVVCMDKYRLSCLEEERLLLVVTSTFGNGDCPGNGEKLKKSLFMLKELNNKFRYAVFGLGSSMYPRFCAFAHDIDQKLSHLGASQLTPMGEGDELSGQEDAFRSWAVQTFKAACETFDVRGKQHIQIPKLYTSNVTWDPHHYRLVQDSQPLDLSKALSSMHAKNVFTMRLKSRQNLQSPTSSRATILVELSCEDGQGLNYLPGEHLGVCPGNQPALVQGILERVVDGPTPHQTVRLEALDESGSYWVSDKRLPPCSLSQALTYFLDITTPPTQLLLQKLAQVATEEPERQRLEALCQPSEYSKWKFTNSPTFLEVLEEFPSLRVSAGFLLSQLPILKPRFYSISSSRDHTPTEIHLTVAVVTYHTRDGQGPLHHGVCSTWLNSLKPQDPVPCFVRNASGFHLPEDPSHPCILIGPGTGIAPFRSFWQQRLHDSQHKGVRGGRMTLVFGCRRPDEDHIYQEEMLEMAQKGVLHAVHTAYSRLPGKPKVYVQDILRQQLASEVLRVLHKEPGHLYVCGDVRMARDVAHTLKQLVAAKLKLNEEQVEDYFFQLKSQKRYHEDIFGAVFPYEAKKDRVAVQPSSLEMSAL

For `CSC(=N)NCCC[C@H](N)C(=O)N[C@@H](Cc1ccccc1)C(=O)O`, the negative logarithm of the IC50 (pIC50) against Nitric oxide synthase 3 was less than 3.00; at Nitric oxide synthase 1 it was 4.44; in experiment [1], 5.41.

For `CCC[C@@H](CCN=C(N)SC)[C@H](N)C(=O)O`, the figures for the pIC50 (against Nitric oxide synthase 3; against Nitric oxide synthase 1; in experiment [1]) were less than 3.00, 3.30 and 3.43, respectively.

`CC(=N)NCC[C@@H](C)[C@H](N)C(=O)O`: the pIC50 (on Nitric oxide synthase 3; at Nitric oxide synthase 1; in experiment [1]) was less than 3.00 each time.

`CC(=N)NCCC[C@H](N)C(=O)O` [L-NIO]: the pIC50 was 5.22 at Nitric oxide synthase 3 and 5.40 in experiment [1].
